Assay results published in ChEMBL document CHEMBL5104204, “Synthesis and in vitro anticancer evaluation of novel flavonoid-based amide derivatives as regulators of the PI3K/AKT signal pathway for TNBC treatment” (RSC Med Chem, 2022).
Active and inactive are the calls of the source. The rule behind the calls is not given here.

How the values were obtained:
MDA-MB-231 [1] = test: Induction of apoptosis in human MDA-MB-231 cells assessed as viable cells at 1.76 uM incubated for 48 hrs AnnexinV/ propidium iodide staining based flow cytometry (Rvb= 99.02%); assay type: functional; conditions: read-out: Activity
MDA-MB-231 [2] = test: Inhibition of cell migration in human MDA-MB-231 cells at 0.88 uM incubated for 12 hrs by scratch wound healing assay; assay type: functional, cell-based
MDA-MB-231 [3] = test: Induction of apoptosis in human MDA-MB-231 cells assessed as upregulation of Bax expression at 1 to 10 uM incubated for 48 hrs by western blot analysis; assay type: functional, cell-based; conditions: dose 1-10 µM, DDE = dose-dependent effect
A549 = test: Antitumor activity against human A549 cells assessed as inhibit cell proliferation incubated for 72 hrs by CCK-8 assay; assay type: functional, cell-based; conditions: A549, 72 h
Procedure, shortened: (§1)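 CCK8 viability readout. Culture media: HCC1937, A549, HeLa and GTL-16 in RPMI 1640; MDA-MB-231, MCF-7 and HepG2 in high-glucose DMEM; all with 10% FBS and penicillin/streptomycin, 37 °C, 5% CO2. 4×10^3–6×10^3 cells/well, 24 h, then compounds in serum-free medium, 72 h at 37 °C. 10% CCK8, 2 h, OD 450/630 nm. Five wells per group; IC50 from inhibition rate; three independent experiments, mean ± SD.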

MDA-MB-231 [4] = test: Inhibition of PI3K/AKT signalling pathway in human MDA-MB-231 cells assessed as decrease in phosphorylated AKT level at 1 to 10 uM incubated for 48 hrs by western blot analysis; assay type: cell-based; conditions: dose 1-10 µM, DDE = dose-dependent effect
Procedure, shortened: (§2)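 MDA-MB-231 treated at 1, 5 and 10 μM at 37 °C, then lysed in RIPA/PMSF for 30 min at 0 °C and cleared at 14 000 × g, 4 °C. Protein quantified by BCA; 40 μg resolved by SDS-PAGE and transferred to PVDF. Blocked in 5% skim milk, primary antibody overnight at 4 °C, secondary 2 h at room temperature, chemiluminescent imaging.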

MDA-MB-231 [5] = test: Induction of cell cycle arrest in human MDA-MB-231 cells assessed as decrease in G2/M phase at 0.88 to 3.52 uM incubated for 48 hrs by flow cytometry; assay type: functional, cell-based; conditions: dose 0.88-3.52 µM, DDE = dose-dependent effect
Procedure, shortened: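 Cell cycle of MDA-MB-231 after 48 h exposure: trypsinised and washed in PBS, about 1×10^6 cells/mL. Fixed overnight in pre-cooled 70% ethanol at 4 °C, then resuspended in PBS and filtered through 200-mesh nylon. Flow cytometry with 488 nm excitation gave G0/G1, S and G2/M percentages; n = 3, mean ± SD.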

MDA-MB-231 [6] = test: Induction of apoptosis in human MDA-MB-231 cells assessed as necrotic cells at 1.76 uM incubated for 48 hrs AnnexinV/ propidium iodide staining based flow cytometry (Rvb= 0.54%); assay type: functional
MDA-MB-231 [7] = test: Induction of apoptosis in human MDA-MB-231 cells assessed as early apoptotic cells at 3.52 uM incubated for 48 hrs AnnexinV/ propidium iodide staining based flow cytometry (Rvb= 0.3%); assay type: functional
MDA-MB-231 [8] = test: Induction of apoptosis in human MDA-MB-231 cells assessed as viable cells at 3.52 uM incubated for 48 hrs AnnexinV/ propidium iodide staining based flow cytometry (Rvb= 99.02%); assay type: functional; conditions: read-out: Activity
MDA-MB-231 [9] = test: Inhibition of colony formation in human MDA-MB-231 cells assessed as decrease in number of colony forming cells at 0.44 to 3.52 incubated for 48 hrs by crystal violet staining based assay; assay type: functional, cell-based; conditions: DDE = dose-dependent effect
Procedure, shortened: (§3)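 Colony formation, MDA-MB-231: 800 cells/well, three replicate wells per group, grown 5–7 days at 37 °C, 5% CO2 until 30–50-cell clusters formed. Drug then added for 24, 48 or 72 h. Washed with cold PBS, fixed in 4% paraformaldehyde 30 min, stained with 0.5% crystal violet, imaged, colonies counted; n = 3.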

MDA-MB-231 [10] = test: Inhibition of colony formation in human MDA-MB-231 cells assessed as decrease in size of colony forming cells at 1.76 uM incubated upto 72 hrs by crystal violet staining based assay; assay type: functional, cell-based; conditions: TDE = time-dependent effect; procedure, shortened: as §3
MDA-MB-231 [11] = test: Inhibition of cell invasion in human MDA-MB-231 cells assessed as decrease in number of cells crossing microporous membrane at 0.88 to 3.52 uM incubated for 48 hrs by crystal violet staining based transwell invasion assay; assay type: functional; conditions: dose 0.88-3.52 µM, DDE = dose-dependent effect
Procedure, shortened: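 Transwell invasion, MDA-MB-231. Cells in serum-free medium in the upper chamber with compound; complete medium below. 48 h at 37 °C. Methanol fixation 2 h, non-invaded cells swabbed off, 0.5% crystal violet 30 min. Invaded cells photographed and counted; n = 3, mean ± SD.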

MDA-MB-231 [12] = test: Induction of apoptosis in human MDA-MB-231 cells assessed as increase in apoptotic bodies at 0.88 to 3.52 uM incubated for 48 hrs by Hoechst 33258 staining based fluorescence microscopic analysis; assay type: functional, cell-based; conditions: dose 0.88-3.52 µM, DDE = dose-dependent effect
Procedure, shortened: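 MDA-MB-231 seeded at 2×10^5–3×10^5 per well and incubated overnight (37 °C, 5% CO2). Exposed to compound for 48 h. Fixed in methanol 30 min, then stained with Hoechst 33258 for 30 min at room temperature in the dark. Nuclear morphology scored by fluorescence microscopy; n = 3, mean ± SD.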

MDA-MB-231 [13] = test: Induction of apoptosis in human MDA-MB-231 cells assessed as downregulation of Bcl-2 expression at 1 to 10 uM incubated for 48 hrs by western blot analysis; assay type: functional, cell-based; conditions: dose 1-10 µM, DDE = dose-dependent effect; procedure, shortened: as §2
MDA-MB-231 [14] = test: Induction of apoptosis in human MDA-MB-231 cells assessed as late apoptotic cells at 3.52 uM incubated for 48 hrs AnnexinV/ propidium iodide staining based flow cytometry (Rvb= 0.40%); assay type: functional
MDA-MB-231 [15] = test: Induction of apoptosis in human MDA-MB-231 cells assessed as late apoptotic cells at 2.2 uM incubated for 48 hrs AnnexinV/ propidium iodide staining based flow cytometry (Rvb= 0.40%); assay type: functional
MDA-MB-231 [16] = test: Inhibition of PI3K/AKT signalling pathway in human MDA-MB-231 cells assessed as upregulation of PTEN expression at 1 to 10 uM incubated for 48 hrs by western blot analysis; assay type: cell-based; conditions: dose 1-10 µM, DDE = dose-dependent effect; procedure, shortened: as §2
MDA-MB-231 [17] = test: Inhibition of colony formation in human MDA-MB-231 cells assessed as decrease in number of colony forming cells at 1.76 uM incubated upto 72 hrs by crystal violet staining based assay; assay type: functional, cell-based; conditions: TDE = time-dependent effect; procedure, shortened: as §3
GTL 16 cell line = test: Antitumor activity against human GTL 16 cell line assessed as inhibit cell proliferation incubated for 72 hrs by CCK-8 assay; assay type: functional, cell-based; conditions: GTL 16, 72 h; procedure, shortened: as §1
MDA-MB-231 [18] = test: Induction of apoptosis in human MDA-MB-231 cells assessed as necrotic cells at 7.04 uM incubated for 48 hrs AnnexinV/ propidium iodide staining based flow cytometry (Rvb= 0.54%); assay type: functional

IC50 (A549): 3.58 µM
SMILES: O=C(Nc1cccc(-c2oc3cc(-c4ccc(F)cc4)ccc3c(=O)c2O)c1)c1ccc(Cl)nc1
viability at 1.76 µM (MDA-MB-231 [1]): 45.8%
inhibition (MDA-MB-231 [2]): Active
Activity (MDA-MB-231 [3]): Dde
inhibition (MDA-MB-231 [4]): Dde
Activity (MDA-MB-231 [5]): Dde
Activity (MDA-MB-231 [6]): 0.86%
Activity (MDA-MB-231 [7]): 15.04%
viability at 3.52 µM (MDA-MB-231 [8]): 12%
inhibition (MDA-MB-231 [9]): Dde
inhibition (MDA-MB-231 [10]): Tde
inhibition (MDA-MB-231 [11]): Dde
Activity (MDA-MB-231 [12]): Dde
Activity (MDA-MB-231 [13]): Dde
Activity (MDA-MB-231 [14]): 14.4%
Activity (MDA-MB-231 [15]): 61.14%
inhibition (MDA-MB-231 [16]): Dde
inhibition (MDA-MB-231 [17]): Tde
IC50 (GTL 16 cell line): 7.52 µM
Activity (MDA-MB-231 [18]): 1.92%
